Experimental data reported in the EternaBench riboswitch data.

Test system: MS2 coat protein
Assay: apparent Kd, MS2 coat protein; higher = weaker binding; RNA-MaP array; FMN 200 µM where present
Method in brief: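 Designs were transcribed by stalled E. coli RNA polymerase on Illumina sequencing-chip clusters. They were titrated with SNAP-549-labelled MS2 coat protein from 0.7 or 1.5 nM, doubling to 3 µM, in 100 mM Tris-HCl pH 7.5, 80 mM KCl, 4 mM MgCl2, BSA, DTT, yeast tRNA and Tween-20, without and then with constant ligand. The apparent Kd is the median of filtered per-cluster fits after normalisation of green signal to red-channel RNA signal and control-cluster median Fmax.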

[1] = designed as: ON switch for flavin mononucleotide, no ligand
[2] = ligand present: flavin mononucleotide, designed as: ON switch for flavin mononucleotide
[3] = designed as: OFF switch for flavin mononucleotide, no ligand
[4] = ligand present: flavin mononucleotide, designed as: OFF switch for flavin mononucleotide

Row | Sequence | apparent Kd [1] [nM] | apparent Kd [2] [nM] | apparent Kd [3] [nM] | apparent Kd [4] [nM]
1 | GACUGAUUACAGAAGGUGUUUGACAUGAGGAUCACCCAUGUGUUAUUCAGUUUCAUUGAAUUUAACAAGGAUAUGUAUAUAUCA | 220 | 101 | – | –
2 | GACUUCUCUGAGGAUAUUGCAUCAUACGAUAAAUAAGAAGGCAGAACAUGAGGAUCACCCAUGUGGGCUCCAAG | – | – | 54.7 | 256
3 | GACUUGCGCACAGGAUAUCCACGGAGCGGACGUGGAGAAGGGUGACAUGAGGAUCACCCAUGUACGUAAGUCUGGAUCACUCCC | 108 | 33.1 | – | –
4 | GACUUGGCUACAUGAGGAUCACCCAUGUUUGACUGGAUCGAUUAGGAUAUAGUGAUAUGCAACAAUUAGAAGGGAUGUUUACGG | 52.9 | 42.2 | – | –
5 | GACUUGGCUACAUGAGGAUCACCCAUGUUUGACUGGAUCGAUUAGGAUAUAGUGAUUUGCAACAAUUAGAAGGGAUGUUUACGG | 23 | 28.8 | – | –
6 | GACUUGUAAGGAUAUCGUGCAAGUUUCAAAAGAGGCUUGUGCGAGAAGGUACAUGAGGAUCACCCAUGUAGGUU | – | – | 27 | 56.6
7 | GACUUGUAUGAGAAGGGACAUGGACUAGAUGUGACAUGAGGAUCACCCAUGUCAGGAUAUCAAGCGACCCGUAGCCGAUAGGCG | – | – | 10.5 | 46
8 | GAGAAGAAGUUAGGAUAUUGGAUAGGGACGGAAUAAGAAGGAGCAAGACAUGAGGAUCACCCAUGUGUAGAAGAAGAGAUCCUC | – | – | 520 | 384
9 | GAGAAGUCAGGAUAUGCAUGGCGGGACUUGCGUCGUGGCGUGCAGAAGGGACAUGAGGAUCACCCAUGUAAAGC | – | – | 45.4 | 39.5
10 | GAGAGCCGAGGAUAUACAUGAGGAUCACCCAUGUAAAAAAAAAAAAAAAAAAAAUCAUGUAGAAGGCGGCUUUC | – | – | 122 | 89.8
11 | GAGAUGUGAGGAUAUCUAGACCGCGAAAGAGCCGCGGUCCGAGAGAAGGCACAUGAGGAUCACCCAUGUGAUGA | – | – | 46.9 | 119
12 | GAGCAGGUAAUAAAGUAGAAAUACAUGAGGAUCACCCAUGUAUAGGAUAUCGUCAGGAAUACUGACGAGAAGGAUACAUCCUGC | – | – | 14.2 | 18.1
13 | GAGCGGGAAACAUGAGGAUCACCCAUGUAAAAAAUCCUCAAGUAGGAUAUGCGAAAAAAAAAAAAGCAGAAGGGCUACCCGGUC | – | – | 58.3 | 72.7
14 | GAGCUAUGAGGAUAUGCAUAUAUACGGAUUCGUGUAGUACUACAUGAGGAUCACCCAUGUAGAAGGCGUGGCUG | – | – | 13.4 | 16.7
15 | GAGCUCAAGCAGAAGGCCAUAUGUCAAUCGACAUGAGGAUCACCCAUGUAUGAGCUCGGCGUCGUGGAGGAUAUGCAGGCUCUA | 351 | 17.6 | – | –
16 | GAGCUCGAUGAGAAGGGUUACAUGAGGAUCACCCAUGUCGACCUUGGCGUAACAGGAUAUCACCGGGCUCAGUGCGUUGACCCA | – | – | 27.1 | 121
17 | GAGCUGUGAGGAUAUACAUGAGGAUCACCCAUGUUAAGGAAGUGGUGUAUAUUUUAGUGUAGAAGGCACUUAUU | – | – | 121 | 439
18 | GAGCUUGAUGAGAAGGGUUACAUGAGGAUCACCCAUGUCGACCUUGGCGUAACAGGAUAUCAUCGGGCUCUGUGCGUUGACACA | – | – | 27 | 121
19 | GAGGAGCAAGGAUAUACGAGGAUAUGGAAGGUUGGAGAGUGACAUGAGGAUCACCCAUGUAGAAGGUGCGAGGG | – | – | 53.7 | 49.2
20 | GAGGAGCAAGGAUAUACGAGGAUAUGGUAGGUUGGAGAGUGACAUGAGGAUCACCCAUGUAGAAGGUGCGAGGG | – | – | 66.7 | 55.9
21 | GAGGCACAUGAGGAUCACCCAUGUGGGUAGAACAUAGGAUAUCACCAACAAAUUACCCGGUGAGAAGGAUGAUGCC | 234 | 57.4 | – | –
22 | GAGGUACGAGGAUAUACAUAGAUACAGACACAUGUUCAAGUACAUGAGGAUCACCCAUGUAGAAGGCGUAUAUC | – | – | 30.1 | 44.9
23 | GAGUAGAUCCGAGGAUAUACAAUCCGGAAACGGUACAUGAGGAUCACCCAUGUAGAAGGCGGAUCUACAGGUACUAAAGUACCG | – | – | 5.99 | 9.24
24 | GAGUAGUUGGGAGGAUAUCGAUUGUUAUAGAAUCGAGAAGGUUCUAACAUGAGGAUCACCCAUGUAGGACUAUUCCUGUGUAUC | 71.8 | 65.4 | – | –
25 | GAGUGACACCAGAAGGGCCAGGAAAGAACCCUGGUAGGAUAUGGAGCGCCCUCGUAACGACCGACAUGAGGAUCACCCAUGUCC | 193 | 34.7 | – | –
26 | GAGUGACAUGAGGAUCACCCAUGUGAGGAUAUCGGACGGACCUAGUUAGCUUCCGCCGCGAGAAGGCACAUCGG | – | – | 121 | 45.8
27 | GAGUGCUGAGGAUAUACAUGAGGAUCACCCAUGUGCUUCAACUAGGAGACUAGUAUUGGUAGAAGGCAGUACUC | – | – | 16.5 | 104
28 | GAGUGGUGGAGAGGAUAUACAUUGUUAUUCACUGUAGAAGGUUCUAACAUGAGGAUCACCCAUGUAGGACUAUUCCUGUGUUUU | 13.4 | 10.4 | – | –
